# In the library only some 2.6% were active in any assay of this set; here they are far more common.
# ASAP1 inh – inhibitors of human ASAP1 ArfGAP activity, primary screen, biochemical, fluorescence polarization; hit rate 0.19% among 360,000; ASAP1-stimulated ARF1 GTP hydrolysis, GDP FP detection; inhibition, % at 16.5 µM; AID 624377, 2012; in the data active = inhibition above about 25%;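 note: 0% = vehicle with enzyme and substrate and 100% = no enzyme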
# Target sequence (Q9ULH1 325-724 limits assumed): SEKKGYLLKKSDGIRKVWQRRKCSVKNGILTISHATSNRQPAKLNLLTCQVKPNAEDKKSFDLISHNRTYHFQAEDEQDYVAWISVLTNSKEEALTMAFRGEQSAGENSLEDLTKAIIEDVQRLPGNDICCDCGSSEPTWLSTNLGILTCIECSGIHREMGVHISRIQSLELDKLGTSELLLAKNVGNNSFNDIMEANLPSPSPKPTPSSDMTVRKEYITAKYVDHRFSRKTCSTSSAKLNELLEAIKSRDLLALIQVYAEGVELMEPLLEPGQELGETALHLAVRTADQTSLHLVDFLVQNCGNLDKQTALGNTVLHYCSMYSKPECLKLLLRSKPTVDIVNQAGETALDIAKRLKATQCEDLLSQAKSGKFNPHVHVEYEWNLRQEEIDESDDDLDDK
# ARFGAP1 inh – inhibitors of rat ARFGAP1 GAP activity, primary screen, biochemical, fluorescence polarization, GDP tracer | ADP-ribosylation factor GTPase-activating protein 1 (Rattus norvegicus), Q62848 | AID 651572, 2012 | hit rate 0.26% among 360,000 | inhibition, % at 16.5 µM | Arfgap1-stimulated ARF1 GTP hydrolysis, GDP FP detection;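 active = inhibition above a per-plate limit, mean inhibition of low control wells plus 3 SD, cut at about 25% in these data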;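 note: 0% = DMSO wells with enzyme and 100% = wells lacking Arfgap1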
#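 Material – truncated rat Arfgap1 GAP domain · Buffer or medium – HEPES-based buffer, pH 7.5 · Reagent – human ARF1(Δ1-17)-GTP substrate · Dosing – 16.5 µM single point, 1.26% DMSO · Schedule – GTP hydrolysis reaction 2 h at 25 °C · Technique – GDP detection by fluorescence polarization · Benchmarks – No-Arfgap1 wells (100%) versus DMSO full-reaction wells (0%) · Repeats – single replicate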
# Calb FLC – C. albicans growth inhibition with fluconazole, primary screen, CaCi-2 strain, Alamar Blue fluorescence. growth inhibition, % (test concentration not listed). C. albicans CaCi-2 + fluconazole, 48 h. hit rate 0.57% among 300,000;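 active = growth inhibition above about 58% in most replicates, limit read from the data, passing the limit was not always enough; inconclusive = exactly half the replicates above a set limit; inactive = most replicates below a set limit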;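 note: all wells also contain fluconazole at 8 µg/ml as a sub-toxic cotreatment; 0% = median of DMSO wells and 100% = median of geldanamycin control wells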
# VIM-2 inh – VIM-2 metallo-beta-lactamase inhibitors, primary screen, biochemical, epi-absorbance readout, Pseudomonas aeruginosa enzyme; hit rate 0.89% among 290,000; inhibition, % at 5.6 µM; AID 1527, 2009; purified VIM-2, nitrocefin hydrolysis, epi-absorbance fluorescence;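 active = inhibition above the mean of all tested compounds plus 3 SD, cutoff set per screening run, cut at about 7.5% in these data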;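 note: red hydrolysis product quenches plate fluorescence so inhibitors raise well fluorescence; 0% = enzyme with DMSO and 100% = DMSO without enzyme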
# PHOSPHO1 inh – PubChem AID 1565. recombinant PHOSPHO1, absorbance phosphatase assay. Phosphoethanolamine/phosphocholine phosphatase (Homo sapiens), Q8TCT1. inhibition, % at 13.3 µM. hit rate 1.1% among 290,000; in the data active = inhibition above about 60%
# Target sequence (Q8TCT1 whole entry, looked up): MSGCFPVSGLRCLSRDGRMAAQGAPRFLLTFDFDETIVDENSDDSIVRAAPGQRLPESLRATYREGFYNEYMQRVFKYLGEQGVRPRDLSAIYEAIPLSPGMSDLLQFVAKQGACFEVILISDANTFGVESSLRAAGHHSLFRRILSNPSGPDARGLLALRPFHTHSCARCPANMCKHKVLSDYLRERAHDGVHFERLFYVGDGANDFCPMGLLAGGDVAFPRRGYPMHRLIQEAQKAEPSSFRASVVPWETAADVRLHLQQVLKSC
# IMP-1 inhibitor – IMP-1 metallo-beta-lactamase inhibitors, primary screen, biochemical, epi-absorbance readout, Pseudomonas aeruginosa enzyme; hit rate 0.45% among 290,000; inhibition, % at 5.6 µM; purified IMP-1, nitrocefin hydrolysis, epi-absorbance fluorescence; metallo-beta-lactamase IMP-1 (Pseudomonas aeruginosa); AID 1556, 2009;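 active = inhibition above the mean plus 3 SD of all compounds in the same screening run, cut at about 4.5% in these data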;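 note: 0% = IMP-1 with DMSO and 100% = DMSO wells lacking enzyme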
#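 Material – recombinant IMP-1 enzyme, purified · Amount – IMP-1 0.2 nM before substrate addition · Medium – HEPES buffer pH 7.1 with ZnSO4 and Brij 35 · Timing – 25 °C, 15 min preincubation, 25 min reaction · Measured by – plate fluorescence quenching by hydrolysis product, ex 480/em 530 nm · Read-out – percent enzyme inhibition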
# * = called active by the depositor; ? = inconclusive; . = no result given; ! = not confirmed by another sample.
SMILES,ASAP1 inh,ARFGAP1 inh,Calb FLC,VIM-2 inh,PHOSPHO1 inh,IMP-1 inhibitor
CC1=C(C(=O)Nc2ccccc2)C(c2ccco2)C(C#N)=C(SCc2ccccc2)N1 (stereo unspecified),.,.,5,-1,-8,-1
Cc1nc2ccc(C(=O)Nc3ccc4c(c3)OCC(=O)N4)cn2c1N(C)C(=O)CCc1ccccc1,-6,4,.,.,.,.
CC(=O)C1=C(C)N(Cc2ccc(Cl)cc2)C(=S)NC1c1cccc(Br)c1 (stereo unspecified),1,-15,.,.,.,.
CCOC(=O)C1(C)/C(=N/Nc2ccccc2Cl)C(=O)C(=O)N1c1ccccc1 (stereo unspecified),0,-4,20,3,92*,-3
COc1ccc(C2NC(=S)NC3=C2N2CCC3CC2)cc1 (stereo unspecified),-3,-2,10,-2,28,-3
Cc1ccccc1C(=O)OCc1nnc(-c2ccc(Cl)cc2)o1,-7,-5,-41,-3,16,-2
Cc1[nH]c2ccccc2c1C(=O)C(=O)NCc1nnnn1-c1ccc(F)cc1,-17,3,.,.,.,.
Cc1ccc(S(=O)(=O)CC2CSc3nc4ccccc4n32)cc1 (stereo unspecified),-2,10,88*,-2,14,-2
CCc1cc2c(SCC(=O)N(CC)c3c(N)n(Cc4ccccc4)c(=O)[nH]c3=O)ncnc2s1,5,-3,-22,-5,68*,-5
CC(=O)Nc1ccc(/C(C)=N/NS(=O)(=O)c2ccc(C)cc2)cc1,-8,6,-2,-8,5,-2
Cc1ccc(CC2C(=O)N(c3ncccn3)C(=O)C2C)cc1 (stereo unspecified),12,-6,1,1,-1,4.9*
CSC1=C(C#N)C(c2ccncc2)C(C(=O)Nc2ccccc2)=C(C)N1 (stereo unspecified),-14,-6,-5,-2,62*,-3
OC(C#Cc1ccccn1)c1cccs1 (stereo unspecified),-1,-7,-12,-2,60*,-1
CCCc1nn2c(=O)cc(COc3ccc(NC(=O)c4ccco4)cc3)nc2s1,-4,-7,-23,-2,64*,-4
CC(=O)C1=C(C)N(CC(C)C)C(=S)NC1c1ccc(Br)cc1 (stereo unspecified),-2,5,.,.,.,.
CN1CCN(c2ccc(CNC(=O)C3(C)Cc4c(-c5ccc6c(c5)OCO6)ccnc4O3)cc2)CC1 (stereo unspecified),-2,4,.,.,.,.
CCOC(=O)[C@]12CCC=C1N(Cc1ccc3c(c1)OCO3)C(=O)[C@H](CC(=O)NCCC(C)C)C2,13,-2,.,.,.,.
CC(C)(C)n1nc(C2CC2)cc1NC(=O)Nc1ccccc1,4,3,.,.,.,.
O=c1[nH]cc(N=Cc2cc([N+](=O)[O-])ccc2O)c(=O)[nH]1,.,.,93*,-2,29,-1
CC(C)[C@H](NC(=O)C1CCCC1)C(=O)N1CCC[C@H]1C(=O)NCCc1ccccc1Cl,-8,-4,.,.,.,.
COc1ccccc1N1CSC2=C(C#N)C(c3ccc(SC)cc3)CC(=O)N2C1 (stereo unspecified),-11,-6,2,0,92*,-2
COc1cccc(NC(=O)Nc2c(C)n(C)n(-c3ccccc3)c2=O)c1,0,-7,-9,-4,-1,-3
CCN1C(=O)N[C@H]2C[C@H](C(=O)N3CCCC3)[C@H](C)[C@H](c3ccccc3)C[C@H]21,-1,-15,.,.,.,.
CCOC(=O)C1=C(CC)OC(N)=C(C#N)C1c1ccc(OC)cc1OC (stereo unspecified),17,-6,-6,-1,-7,-2
COc1ccc(C2C(C#N)=C(SCC(=O)Nc3ccc(C)cc3)NC3=C2C(=O)CC(C)(C)C3)cc1 (stereo unspecified),8,15,1,-2,89*,-2
SMILES,ASAP1 inh,ARFGAP1 inh,Calb FLC,VIM-2 inh,PHOSPHO1 inh,IMP-1 inhibitor
Cc1ccc(NC(=O)CSc2nccn2Cc2ccccc2)cc1C,12,15,2,1,86*,2
COC(=O)C1=C(C)N(Cc2ccc(Cl)cc2)C(=S)NC1c1ccc(Br)cc1 (stereo unspecified),13,4,.,.,.,.
S=c1[nH]nc(COc2ccc(Cl)cc2)n1C1CCCCC1,-1,4,12,-6,14,-4
CCCS(=O)(=O)c1nnnn1-c1cccc(OC)c1,.,.,82*,-3,0,-3
C=CCCC1CN(Cc2ccc(OC)cc2)S(=O)(=O)c2c(F)cccc2O1 (stereo unspecified),9,4,.,.,.,.
CCCCc1c(-c2ccccc2OC)ncn1Cc1ccccc1Cl,-3,-2,.,.,.,.
COc1ccccc1/C=N/NC(=O)CN(C1=NS(=O)(=O)c2ccccc21)c1ccccc1,8,40*,2,-4,-19,-4
CCC(C(=O)NCc1ccccc1)n1c(-c2cccs2)nc2ccccc21 (stereo unspecified),-5,0,.,.,.,.
COc1ccc(OC)c(-c2c3cc(O)c(=O)cc-3oc3cc(O)c(O)cc23)c1,.,.,.,1,48,4.7*
CC1=CC2=NC(=O)/C(=C\c3cc(C)n(-c4cccc(Cl)c4)c3C)C(=N)N2O1,14,1,3,-2,-5,-3
CC(C)Oc1ccc(N2CC(C(=O)NC3=NCCS3)CC2=O)cc1 (stereo unspecified),6,8,4,0,64*,-1
COc1ccc(N2COC3c4cccc5cccc(c45)C32)cc1 (stereo unspecified),-10,1,0,1,-4,4.7*
COc1ccc(CN2CCC2(C)C(=O)Nc2cccc(NS(C)(=O)=O)c2)c2ccccc12 (stereo unspecified),-11,1,.,.,.,.
NC1=C(Br)C(=O)c2ncccc2C1=O,28*,3,.,.,.,.
O=C(c1ccco1)N1CCN(CCCCN2C(=O)c3ccccc3C2=O)CC1,-10,0,4,-1,3,-4
CCC(CC)C1C(C#N)=C(N)SC(N)=C1C#N,-10,11,-2,1,-6,-1
O=C(O)/C=C/c1ccc(S(=O)(=O)Nc2ccc(C(=O)NCC(=O)O)cc2)cc1,6,-1,50*,1,2,-1
COc1cc(Cc2nc3ccccc3n2C(C)c2nc3ccccc3[nH]2)cc(OC)c1 (stereo unspecified),-16,-10,.,.,.,.
COC(=O)Cn1nc(-c2ccccc2)c2ccccc21,-8,-7,86*,1,-3,0
CCC(=O)Nc1ccc(-c2nnc(SCC(=O)Nc3nccs3)n2C)cc1,-6,8,-5,-3,103*,-1
CCc1ccccc1NC(=O)CCS(=O)(=O)c1ccc(Br)cc1,0,-6,3,-2,14,34*
